From ChEMBL document CHEMBL1155292, “Synthesis, analgesic and anti-inflammatory activities evaluation of some bi-, tri- and tetracyclic condensed pyrimidines” (Eur J Med Chem, 2009)

What was measured:
Rattus norvegicus [1] = test: Antiinflammatory activity in albino rat assessed as inhibition of carrageenan-induced paw edema at 0.029 mmol/kg, po after 4 hrs relative to control; format: functional
Summary of the method: (§1)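 Adult albino rats of either sex, 120–150 g, six per group. Compounds at 0.029 mmol/kg suspended in saline with a few drops of Tween 80 and given by oral stomach tube. After 1 h, 0.1 ml of freshly prepared 1% carrageenan in saline injected subplantar into the right hind paw. Paw thickness measured at 1–4 h; % edema inhibition versus control; mean ± SEM; ANOVA.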

Rattus norvegicus [2] = test: Antiinflammatory activity in albino rat assessed as inhibition of carrageenan-induced paw edema at 0.029 mmol/kg, po after 1 hr relative to control; format: functional; summary of the method: as §1
Mus musculus [3] = test: Analgesic activity in albino mouse assessed as decrease in acetic acid-induced writhing at 10 mg/kg, po administered 1 hr prior to acetic acid challenge relative to control; format: functional
Summary of the method: (§2)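 Albino mice of either sex, 18–22 g, six per group. Test agents suspended in saline with a few drops of Tween 80 and given by oral stomach tube; controls handled identically without drug. After 1 h, 0.3 ml of 1% acetic acid ip. Writhing contractions counted for 30 min, starting 5 min after injection. % protection versus control mean; mean ± SEM; one-way ANOVA with post hoc test.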

Rattus norvegicus [4] = test: Antiinflammatory activity in albino rat assessed as inhibition of carrageenan-induced paw edema at 0.029 mmol/kg, po after 2 hrs relative to control; format: functional; summary of the method: as §1
Rattus norvegicus [5] = test: Antiinflammatory activity in albino rat assessed as inhibition of carrageenan-induced paw edema at 0.029 mmol/kg, po after 3 hrs relative to control; format: functional; summary of the method: as §1
Rattus norvegicus [6] = test: Antiinflammatory activity in albino rat assessed as inhibition of carrageenan-induced paw edema at 0.029 mmol/kg, po after 4 hrs relative to indomethacin; format: functional
Summary of the method: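 Rat carrageenan paw edema: oral 0.029 mmol/kg in saline/Tween 80, 1 h before subplantar 0.1 ml 1% carrageenan into the right hind paw; six rats per group. Potency is % inhibition of the test compound divided by % inhibition of indomethacin at 4 h.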

Mus musculus [7] = test: Analgesic activity in albino mouse assessed as decrease in acetic acid-induced writhing at 11.55 mg/kg, po administered 1 hr prior to acetic acid challenge relative to control; format: functional; summary of the method: as §2
Rattus norvegicus [8] = test: Gastrointestinal toxicity in albino rat assessed as ulcerogenic index at 0.029 mmol/kg, po after 5 hrs; format: organism-based; conditions: in vivo
Summary of the method: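 Adult albino rats of either sex (120–150 g), 6 per group, got the test compounds orally by stomach tube as a suspension in saline with a few drops of tween 80. They were the same rats used in the carrageenan paw-edema test. Stomachs were then opened along the great curvature and examined for lesions or bleeding. Ulceration was recorded as the number of rats with ulcers out of 6.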

Mus musculus [9] = test: Analgesic activity in albino mouse assessed as decrease in acetic acid-induced writhing at 4 mg/kg, po administered 1 hr prior to acetic acid challenge; format: functional; summary of the method: as §2
Mus musculus [10] = test: Analgesic activity in albino mouse assessed as decrease in acetic acid-induced writhing at 2 mg/kg, po administered 1 hr prior to acetic acid challenge; format: functional; summary of the method: as §2
Mus musculus [11] = test: Analgesic activity in albino mouse assessed as decrease in acetic acid-induced writhing at 0.4 mg/kg, po administered 1 hr prior to acetic acid challenge; format: functional; summary of the method: as §2
Mus musculus [12] = test: Analgesic activity in albino mouse assessed as decrease in acetic acid-induced writhing at 8 mg/kg, po administered 1 hr prior to acetic acid challenge; format: functional; summary of the method: as §2
Mus musculus [13] = test: Analgesic activity in albino mouse assessed as decrease in acetic acid-induced writhing at 1 mg/kg, po administered 1 hr prior to acetic acid challenge; format: functional; summary of the method: as §2
Mus musculus [14] = test: Analgesic activity in albino mouse assessed as decrease in acetic acid-induced writhing at 0.8 mg/kg, po administered 1 hr prior to acetic acid challenge; format: functional; summary of the method: as §2
Mus musculus [15] = test: Analgesic activity in po dosed albino mouse assessed as decrease in acetic acid-induced writhing administered 1 hr prior to acetic acid challenge; format: functional, organism-based; summary of the method: as §2
Mus musculus [16] = test: Analgesic activity in albino mouse assessed as decrease in acetic acid-induced writhing at 11.96 mg/kg, po administered 1 hr prior to acetic acid challenge relative to control; format: functional; summary of the method: as §2
Mus musculus [17] = test: Analgesic activity in albino mouse assessed as decrease in acetic acid-induced writhing at 13.84 mg/kg, po administered 1 hr prior to acetic acid challenge relative to control; format: functional; summary of the method: as §2
Mus musculus [18] = test: Analgesic activity in albino mouse assessed as decrease in acetic acid-induced writhing at 13.81 mg/kg, po administered 1 hr prior to acetic acid challenge relative to control; format: functional; summary of the method: as §2
Mus musculus [19] = test: Analgesic activity in albino mouse assessed as decrease in acetic acid-induced writhing at 12.87 mg/kg, po administered 1 hr prior to acetic acid challenge relative to control; format: functional; summary of the method: as §2

| Compound | inhibition in vivo at 29 µmol/kg (Rattus norvegicus [1]) | inhibition in vivo at 29 µmol/kg (Rattus norvegicus [2]) | inhibition in vivo at 10 mg/kg (Mus musculus [3]) | inhibition in vivo at 29 µmol/kg (Rattus norvegicus [4]) | inhibition in vivo at 29 µmol/kg (Rattus norvegicus [5]) | relative potency at 29 µmol/kg (Rattus norvegicus [6]) | inhibition in vivo at 11.55 mg/kg (Mus musculus [7]) | UI (Rattus norvegicus [8]) | inhibition in vivo at 4 mg/kg (Mus musculus [9]) | inhibition in vivo at 2 mg/kg (Mus musculus [10]) | inhibition in vivo at 0.4 mg/kg (Mus musculus [11]) | inhibition in vivo at 8 mg/kg (Mus musculus [12]) | inhibition in vivo at 1 mg/kg (Mus musculus [13]) | inhibition in vivo at 0.8 mg/kg (Mus musculus [14]) | IC50 (Mus musculus [15]) | inhibition in vivo at 11.96 mg/kg (Mus musculus [16]) | inhibition in vivo at 13.84 mg/kg (Mus musculus [17]) | inhibition in vivo at 13.81 mg/kg (Mus musculus [18]) | inhibition in vivo at 12.87 mg/kg (Mus musculus [19]) |
| --- | --- | --- | --- | --- | --- | --- | --- | --- | --- | --- | --- | --- | --- | --- | --- | --- | --- | --- | --- |
| COc1ccc2c(c1)c(CC(=O)O)c(C)n2C(=O)c1ccc(Cl)cc1 [INDOMETHACIN] | 27.3% | 47.2% | 71.6% | 35.5% | 30.9% |  |  |  |  |  |  |  |  |  |  |  |  |  |  |
| O=C1N(c2ccccc2)c2nc(-c3ccccc3)n3c(=O)[nH]nc3c2C2CCCN12 (centres undefined) | 15.5% | 10.1% |  | 12.4% | 17.3% | 0.56 | 75.9% | Non-toxic |  |  |  |  |  |  |  |  |  |  |  |
| O=C1CN2C(=NN1)C1=C(N=C2c2ccccc2)N(c2ccccc2)C(=O)N2CCCC12 (centres undefined) | 21.1% | 2.23% |  | 7.44% | 15.8% | 0.77 |  | Non-toxic | 86.1% | 82.4% | 43.1% | 88.8% | 76.6% | 63.3% | 0.446 mg/kg | 91.8% |  |  |  |
| O=C(NNc1nc(-c2ccccc2)nc2c1C1CCCN1C(=O)N2c1ccccc1)c1cccnc1 (centres undefined) | 5.59% | 32.6% |  | 11.6% | 8.63% | 0.2 |  |  |  |  |  |  |  |  |  |  | 77.9% |  |  |
| O=C(NNc1nc(-c2ccccc2)nc2c1C1CCCN1C(=O)N2c1ccccc1)c1ccccc1 (centres undefined) | 25.5% | 35.9% |  | 28.9% | 27.4% | 0.93 |  |  |  |  |  |  |  |  |  |  |  | 71.8% |  |
| CCOC(=O)NNc1nc(-c2ccccc2)nc2c1C1CCCN1C(=O)N2c1ccccc1 (centres undefined) | 16.1% | 19.1% |  | 17.4% | 18% | 0.59 |  |  |  |  |  |  |  |  |  |  |  |  | 91.8% |
